Activity calls are given as the source filed them. The calls are words filed in the database; no cut-off is given here.
Legend:
[1] = target: T1, von Hippel-Lindau disease tumor suppressor/AKT (Homo sapiens) (UniProt P31751+Q9Y243+P31749+P40337); test: Protac activity at VHL/AKT in human PC-3 cells assessed as reduction in phosphorylated AKT level at 1 uM after 24 hrs by Western blot analysis; type: cell-based
Summary of the method: (§1)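 PC3 cells were exposed to compound at 1 μM for 24 h, with GSK690693 as reference inhibitor. Lysates were immunoblotted for total AKT, P-AKT S473, P-PRAS40 T246 and P-S6 S240/244, with β-actin as loading control. Detection was by HRP chemiluminescence on film.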

[2] = target: T1, von Hippel-Lindau disease tumor suppressor/AKT (Homo sapiens); test: Protac activity at VHL/AKT in human PC-3 cells assessed as reduction in total AKT level at 1 uM after 24 hrs by Western blot analysis; type: cell-based; summary of the method: as §1
[3] = target: T1, von Hippel-Lindau disease tumor suppressor/AKT (Homo sapiens); test: Protac activity at VHL/AKT in human PC-3 cells assessed as reduction in PRAS40 phosphorylation at 1 uM after 24 hrs by Western blot analysis; type: cell-based; summary of the method: as §1
[4] = target: T1, von Hippel-Lindau disease tumor suppressor/AKT (Homo sapiens); test: Protac activity at VHL/AKT in human PC-3 cells assessed as reduction in S6 phosphorylation at 1 uM after 24 hrs by Western blot analysis; type: cell-based; summary of the method: as §1
MDA-MB-468 [5] = test: Antiproliferative activity against human MDA-MB-468 cells assessed as growth inhibition incubated for 5 days by IncuCyte live-cell imaging analysis; type: functional; conditions: MDA-MB-468, 120 h, time 5 day
PC-3 = test: Antiproliferative activity against human PC-3 cells assessed as growth inhibition incubated for 5 days by IncuCyte live-cell imaging analysis; type: functional; conditions: PC-3, 120 h, time 5 day
[6] = target: T2, Protein cereblon/AKT (Homo sapiens) (UniProt P31751+Q9Y243+P31749+Q96SW2); test: Protac activity at CRBN/AKT in human PC-3 cells assessed as reduction in total AKT level at 1 uM after 24 hrs by Western blot analysis; type: cell-based; summary of the method: as §1
[7] = target: T2, Protein cereblon/AKT (Homo sapiens); test: Protac activity at CRBN/AKT in human PC-3 cells assessed as reduction in phosphorylated AKT level at 1 uM after 24 hrs by Western blot analysis; type: cell-based; summary of the method: as §1
BT-474 [8] = test: Antiproliferative activity against human BT-474 cells assessed as growth inhibition incubated for 5 days by IncuCyte live-cell imaging analysis; type: functional; conditions: BT-474, 120 h, time 5 day
[9] = target: T2, Protein cereblon/AKT (Homo sapiens); test: Protac activity at CRBN/AKT in human BT-474 cells assessed as reduction in PRAS40 phosphorylation at 1 uM after 24 hrs by Western blot analysis; type: cell-based
Summary of the method: (§2)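 BT474 cells were treated 24 h with compound and lysed in IP lysis buffer (Tris pH 7.5, Triton X-100, phosphatase and protease inhibitors). Lysates were normalised by BCA and run on 4–12% Bis–Tris gels with PVDF wet transfer. Blots were probed for total AKT, P-AKT S473, P-PRAS40 T246 and P-S6 S240/244, with β-actin loading control and HRP chemiluminescence.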

Mus musculus = test: Toxicity in Swiss albino mouse assessed as tolerability at 50 mg/kg, ip measured upto 8 hrs by LC-MS/MS method; type: organism-based; conditions: in vivo
[10] = mouse, in vivo, ip, 50 mg/kg, 2 h
BT-474 [11] = test: Inhibition of colony formation in human BT-474 cells at 0.1 to 10 uM after 14 days by crystal violet staining based assay; type: functional, cell-based; conditions: dose 0.1-10 µM, time 14.0 day
Summary of the method: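 BT474 cells were cultured 14 days with compound, and medium plus compound was replenished every 2 days. Viable cells were stained with 0.5% crystal violet and quantified.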

MDA-MB-468 [12] = test: Induction of apoptosis in human MDA-MB-468 cells at 2.5 uM measured upto 120 hrs by IncuCyte live-cell automated imaging analysis; type: functional
Summary of the method: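 MDA-MB-468 cells (1–3 × 10³/well, triplicate wells) grown with compound in DMEM/10% FBS at 37 °C, 5% CO₂. DRAQ7 at 1.5 μM was added to the medium, and apoptotic red-fluorescent counts were imaged on an IncuCyte over 5 days.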

[13] = target: T2, Protein cereblon/AKT (Homo sapiens); test: Protac activity at CRBN/AKT in human PC-3 cells assessed as reduction in S6 phosphorylation at 1 uM after 24 hrs by Western blot analysis; type: cell-based; summary of the method: as §1
[14] = target: T2, Protein cereblon/AKT (Homo sapiens); test: Protac activity at CRBN/AKT in human PC-3 cells assessed as reduction in PRAS40 phosphorylation at 1 uM after 24 hrs by Western blot analysis; type: cell-based; summary of the method: as §1
in vivo [15] = conditions: Swiss albino, mouse, ip, 50 mg/kg
in vivo [16] = conditions: Swiss albino, mouse, ip, 50 mg/kg; remark: listed apart in the source
[17] = target: T1, von Hippel-Lindau disease tumor suppressor/AKT (Homo sapiens); test: Protac activity at VHL/AKT in human BT-474 cells assessed as reduction in total AKT level after 24 hrs by Western blot analysis; type: cell-based; conditions: dose 1-10 µM; summary of the method: as §2
[18] = target: T1, von Hippel-Lindau disease tumor suppressor/AKT (Homo sapiens); test: Protac activity at VHL/AKT in human BT-474 cells assessed as reduction in total AKT level at 5 to 10 uM after 24 hrs by Western blot analysis; type: cell-based; conditions: dose 5-10 µM; summary of the method: as §2
[19] = target: T1, von Hippel-Lindau disease tumor suppressor/AKT (Homo sapiens); test: Protac activity at VHL/AKT in human BT-474 cells assessed as reduction in phosphorylated AKT level at 5 to 10 uM after 24 hrs by Western blot analysis; type: cell-based; conditions: dose 5-10 µM; summary of the method: as §2

## CCn1c(-c2nonc2N)nc2c(C#CC(C)(C)O)ncc(OCCCNCCCC(=O)NCCOCC(=O)N[C@H](C(=O)N3C[C@H](O)C[C@H]3C(=O)NCc3ccc(-c4scnc4C)cc3)C(C)(C)C)c21
[1]
  Activity: inactive
[2]
  Activity: inactive

## CCn1c(-c2nonc2N)nc2c(C#CC(C)(C)O)ncc(OCCCNCCCC(=O)NCCCCCCCCCCC(=O)N[C@H](C(=O)N3C[C@H](O)C[C@H]3C(=O)NCc3ccc(-c4scnc4C)cc3)C(C)(C)C)c21
[1]
  Activity: Active
[3]
  Activity: inactive
[4]
  Activity: Active
[2]
  Activity: Active

## CC(C)NC[C@@H](C(=O)N1CCN(c2ncnc3c2[C@H](C)C[C@H]3O)CC1)c1ccc(Cl)cc1 [IPATASERTIB]
MDA-MB-468 [5]
  GI50: 3.7 µM
PC-3
  GI50: 7.6 µM

## CCn1c(-c2nonc2N)nc2c(C#CC(C)(C)O)ncc(OCCCNCCCC(=O)NCCOCCOCCOCCOCCOCCNc3cccc4c3C(=O)N(C3CCC(=O)NC3=O)C4=O)c21 (stereo unspecified)
[6]
  Activity: Active
[7]
  Activity: Active

## CCn1c(-c2nonc2N)nc2c(C#CC(C)(C)O)ncc(OCCCNCCCC(=O)NCCOCCOCC(=O)N[C@H](C(=O)N3C[C@H](O)C[C@H]3C(=O)NCc3ccc(-c4scnc4C)cc3)C(C)(C)C)c21
[1]
  Activity: inactive
[2]
  Activity: inactive

## CCn1c(-c2nonc2N)nc2c(C#CC(C)(C)O)ncc(OCCCNCCCC(=O)NCCOCCOCCOCCOCCNc3cccc4c3C(=O)N(C3CCC(=O)NC3=O)C4=O)c21 (stereo unspecified)
[6]
  Activity: Active
[7]
  Activity: Active

## CCn1c(-c2nonc2N)nc2c(C#CC(C)(C)O)ncc(OCCCNCCCC(=O)NCCOCCOCCOCCOCCOCCC(=O)N[C@H](C(=O)N3C[C@H](O)C[C@H]3C(=O)NCc3ccc(-c4scnc4C)cc3)C(C)(C)C)c21
[1]
  Activity: inactive
[2]
  Activity: inactive

## C[C@@H]1C[C@@H](O)c2ncnc(N3CCN(C(=O)[C@H](CNCCC(=O)NCCCCCCCCNc4cccc5c4C(=O)N(C4CCC(=O)N(C)C4=O)C5=O)c4ccc(Cl)cc4)CC3)c21 (stereo partly specified)
BT-474 [8]
  GI50: 3300 nM

## CCn1c(-c2nonc2N)nc2c(C#CC(C)(C)O)ncc(OCCCNCCCC(=O)NCCOCCOCCOCC(=O)N[C@H](C(=O)N3C[C@H](O)C[C@H]3C(=O)NCc3ccc(-c4scnc4C)cc3)C(C)(C)C)c21
[1]
  Activity: inactive
[2]
  Activity: inactive

## CCn1c(-c2nonc2N)nc2c(C#CC(C)(C)O)ncc(OCCCNCCCC(=O)NCCOCCOCCOCCNc3cccc4c3C(=O)N(C3CCC(=O)NC3=O)C4=O)c21 (stereo unspecified)
[6]
  Activity: Active
[7]
  Activity: Active

## C[C@@H]1C[C@@H](O)c2ncnc(N3CCN(C(=O)[C@H](CNCCNC(=O)CCCCCCCCNc4cccc5c4C(=O)N(C4CCC(=O)NC4=O)C5=O)c4ccc(Cl)cc4)CC3)c21 (stereo partly specified)
[9]
  Activity: Active

## C[C@@H]1C[C@@H](O)c2ncnc(N3CCN(C(=O)[C@H](CNCCC(=O)NCCCCCCCCNc4cccc5c4C(=O)N(C4CCC(=O)NC4=O)C5=O)c4ccc(Cl)cc4)CC3)c21 (stereo partly specified)
Mus musculus
  Activity: Non-Toxic
[10]
  Cmax: 1400 nM
BT-474 [11]
  inhibition: Active
BT-474 [8]
  GI50: 700 nM
MDA-MB-468 [5]
  GI50: 5.7 µM
PC-3
  GI50: 7.4 µM
MDA-MB-468 [12]
  Activity: < 3%

## CCn1c(-c2nonc2N)nc2c(C#CC(C)(C)O)ncc(OCCCNCCCC(=O)NCCOCCNc3cccc4c3C(=O)N(C3CCC(=O)NC3=O)C4=O)c21 (stereo unspecified)
[6]
  Activity: Active
[7]
  Activity: Active

## CCn1c(-c2nonc2N)nc2c(C#CC(C)(C)O)ncc(OCCCNCCCC(=O)NCCOCCC(=O)N[C@H](C(=O)N3C[C@H](O)C[C@H]3C(=O)NCc3ccc(-c4scnc4C)cc3)C(C)(C)C)c21
[1]
  Activity: inactive
[2]
  Activity: inactive

## CCn1c(-c2nonc2N)nc2c(C#CC(C)(C)O)ncc(OCCCNCCCC(=O)NCCOCCOCCC(=O)N[C@H](C(=O)N3C[C@H](O)C[C@H]3C(=O)NCc3ccc(-c4scnc4C)cc3)C(C)(C)C)c21
[1]
  Activity: inactive
[2]
  Activity: inactive

## CCn1c(-c2nonc2N)nc2c(C#CC(C)(C)O)ncc(OCCCNCCCC(=O)NCCOCCOCCOCCC(=O)N[C@H](C(=O)N3C[C@H](O)C[C@H]3C(=O)NCc3ccc(-c4scnc4C)cc3)C(C)(C)C)c21
[1]
  Activity: inactive
[2]
  Activity: inactive

## CCn1c(-c2nonc2N)nc2c(C#CC(C)(C)O)ncc(OCCCNCCCC(=O)NCCCCCCCCNc3cccc4c3C(=O)N(C3CCC(=O)NC3=O)C4=O)c21 (stereo unspecified)
[6]
  Activity: Active
[13]
  Activity: Active
[14]
  Activity: inactive
[7]
  Activity: Active

## Cc1ncsc1-c1ccc([C@H](C)NC(=O)[C@@H]2C[C@@H](O)CN2C(=O)[C@@H](NC(=O)CCCCCCCCCCC(=O)NCCNC[C@@H](C(=O)N2CCN(c3ncnc4c3[C@H](C)C[C@H]4O)CC2)c2ccc(Cl)cc2)C(C)(C)C)cc1
Mus musculus
  Activity: Non-Toxic
In vivo [15]
  Cmax at 2 h: 3.5 µM
BT-474 [8]
  GI50: 1300 nM
MDA-MB-468 [5]
  GI50: 3.8 µM
PC-3
  GI50: 9.2 µM
MDA-MB-468 [12]
  Activity: < 3%
In vivo [16]
  Cmax at 8 h: 3000 nM

## Cc1ncsc1-c1ccc(CNC(=O)[C@@H]2C[C@@H](O)CN2C(=O)[C@@H](NC(=O)CCCCNC(=O)CCNC[C@@H](C(=O)N2CCN(c3ncnc4c3[C@H](C)C[C@H]4O)CC2)c2ccc(Cl)cc2)C(C)(C)C)cc1
[17]
  Activity: Dose-dependent effect

## Cc1ncsc1-c1ccc([C@H](C)NC(=O)[C@H]2C[C@H](O)CN2C(=O)[C@@H](NC(=O)CCCCCCCCCCC(=O)NCCNC[C@@H](C(=O)N2CCN(c3ncnc4c3[C@H](C)C[C@H]4O)CC2)c2ccc(Cl)cc2)C(C)(C)C)cc1
BT-474 [8]
  GI50: 3100 nM

## CCn1c(-c2nonc2N)nc2c(C#CC(C)(C)O)ncc(OCCCNCCCC(=O)NCCOCCOCCNc3cccc4c3C(=O)N(C3CCC(=O)NC3=O)C4=O)c21 (stereo unspecified)
[6]
  Activity: Active
[7]
  Activity: Active

## Cc1ncsc1-c1ccc(CNC(=O)[C@@H]2C[C@@H](O)CN2C(=O)[C@@H](NC(=O)COCCNC(=O)CCNC[C@@H](C(=O)N2CCN(c3ncnc4c3[C@H](C)C[C@H]4O)CC2)c2ccc(Cl)cc2)C(C)(C)C)cc1
[18]
  Activity: Active
[19]
  Activity: Active

## CCn1c(-c2nonc2N)nc2c(C#CC(C)(C)O)ncc(OCCCNCCCC(=O)NCCOCCOCCOCCOCCC(=O)N[C@H](C(=O)N3C[C@H](O)C[C@H]3C(=O)NCc3ccc(-c4scnc4C)cc3)C(C)(C)C)c21
[1]
  Activity: inactive
[2]
  Activity: inactive
